Measurements published in article PMC10100021 (Chemistry, an Asian Journal, 2022).
Read-outs that look alike come from different tables or passages of the source.

Legend:
CYP199A4 [1] = biological target: T1, CYP199A4 (Rhodopseudomonas palustris, UniProt Q2IU02); assay: Spin state shift; assay type: binding, Rhodopseudomonas palustris HaA2; conditions: WT CYP199A4, 50 mM Tris pH 7.4
T1 sequence (Q2IU02 1-410): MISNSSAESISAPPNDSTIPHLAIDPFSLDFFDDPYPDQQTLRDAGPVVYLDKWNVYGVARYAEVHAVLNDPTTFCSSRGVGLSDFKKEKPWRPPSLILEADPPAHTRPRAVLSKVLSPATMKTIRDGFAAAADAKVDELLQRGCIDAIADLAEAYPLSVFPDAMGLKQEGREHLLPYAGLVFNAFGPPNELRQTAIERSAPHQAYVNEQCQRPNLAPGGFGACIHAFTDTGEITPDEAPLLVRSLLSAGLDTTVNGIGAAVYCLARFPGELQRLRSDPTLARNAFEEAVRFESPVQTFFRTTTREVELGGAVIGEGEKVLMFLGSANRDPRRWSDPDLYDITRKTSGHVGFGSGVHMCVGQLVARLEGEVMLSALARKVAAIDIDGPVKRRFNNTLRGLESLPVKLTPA
Summary of the method: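 UV-visible spectra of CYP199A4 recorded at 30±0.5 °C after substrate addition. Percentage shift from low-spin to high-spin heme estimated to approximately ±5% by a previously described method.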

CYP199A4 [2] = biological target: T1, CYP199A4; assay: Dissociation constant determination by substrate binding titration; parameters: species or system Rhodopseudomonas palustris HaA2; conditions: WT CYP199A4, 50 mM Tris pH 7.4
Summary of the method: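 CYP199A4 at 0.5–1.5 μM in 50 mM Tris, pH 7.4, held at 30 °C. Substrate titrated in from 1, 10 or 100 mM ethanol stocks. Soret band peak-to-trough absorbance difference recorded over 700–250 nm. Percentage high-spin shift estimated to about ±5%. Kd fitted from the ΔA titration data.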

CYP199A4 [3] = biological target: T1, CYP199A4; assay: In vitro NADH oxidation activity assay; assay type: biochemical, Rhodopseudomonas palustris HaA2; conditions: for PFR (product formation rate): HaPuR:HaPux:CYP199A4 1:10:1, 0.5 μM CYP, 50 mM Tris pH 7.4; for Coupling (percentage of NADH utilized for the formation of products): WT CYP199A4
Summary of the method: (§1)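 Turnover run at 30 °C in oxygenated 50 mM Tris, pH 7.4, with 5 μM HaPux, 0.5 μM HaPuR and 0.5 μM CYP199A4 (WT or F298V). Started with substrate at 1 mM final. Product formation rate and coupling from quantified products. H2O2 by HRP/phenol/4-aminoantipyrine assay. Mean ±S.D., n≥3.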

CYP199A4 [4] = biological target: T1, CYP199A4; assay: Product distribution of enzyme-catalyzed oxidation by HPLC / GC-MS; assay type: biochemical, Rhodopseudomonas palustris HaA2
Summary of the method: (§2)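 Products of in vitro turnovers quantified by HPLC against product-standard calibrations. Sample: 132 μL reaction mix plus 2 μL of 10 mM 9-hydroxyfluorene in ethanol as internal standard (diphenylmethane for the isopropyl substrate), then 66 μL acetonitrile. Standards made by whole-cell E. coli oxidation or borohydride reduction, or estimated from the closest analogue. Derivatized samples identified by GC-MS on a DB-5 column.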

CYP199A4 [5] = biological target: T1, CYP199A4; assay: Hydrogen peroxide uncoupling, HRP/phenol/4-aminoantipyrine assay; assay type: biochemical, Rhodopseudomonas palustris HaA2; conditions: WT CYP199A4, HRP assay
Summary of the method: as §1

CYP199A4 [6] = biological target: T1, CYP199A4; conditions: WT CYP199A4, cited from earlier work; for shift to the high‐spin form of ferric CYP199A4: ref 9c, 14, 17; for HS (%), change in the heme spin state from low‐spin to high‐spin upon addition of substrate: reported previously
CYP199A4 [7] = biological target: T1, CYP199A4; conditions: WT CYP199A4; reported previously; cited from earlier work
F298V mutant of CYP199A4 [8] = assay: Spin state shift assay with F298V mutant; assay type: binding, Rhodopseudomonas palustris HaA2
F298V mutant of CYP199A4 [9] = assay: In vitro NADH oxidation activity assay with F298V mutant; assay type: biochemical, Rhodopseudomonas palustris HaA2
Summary of the method: as §1

F298V mutant of CYP199A4 [10] = assay: Product distribution of oxidation by F298V mutant; assay type: biochemical, Rhodopseudomonas palustris HaA2
Summary of the method: as §2

CYP199A4 [11] = biological target: T1, CYP199A4; conditions: WT CYP199A4; reported previously; cited from earlier work; remark: listed apart in the source
[12] = WT CYP199A4, min^−1 abbreviates nmol.nmol‐CYP^−1.min^−1
[13] = listed as 4‐n‐propylbenzoic acid

Row | SMILES | HS (%), change in the heme spin state from low‐spin to high‐spin upon addition of substrate (CYP199A4 [1]) | Kd (CYP199A4 [2]) | PFR (product formation rate) (CYP199A4 [3]) | Coupling (percentage of NADH utilized for the formation of products) (CYP199A4 [3]) | product formation rate (CYP199A4 [3]; [12]) | epoxide further oxidation product, share of total products (CYP199A4 [4]; WT CYP199A4, in vitro turnover) | shift to the high‐spin form of ferric CYP199A4 (CYP199A4 [6]) | HS (%), change in the heme spin state from low‐spin to high‐spin upon addition of substrate (CYP199A4 [6]) | Coupling (percentage of NADH utilized for the formation of products) (CYP199A4 [7]) | NADH (frequency of NADH oxidation) (CYP199A4 [7]) | PFR (product formation rate) (CYP199A4 [7]) | further results
1 | CC(C)(C)c1ccc(C(=O)O)cc1 [4‐t‐butylBA, 4‐t‐butylbenzoic acid] | – | – | – | – | – | – | ≥ 95% | ≥95% | 100±13% | 227±4 nmol.nmol‐CYP^−1.min^−1 | 227±32 nmol.nmol‐CYP^−1.min^−1 | –
2 | CCCc1ccc(C(=O)O)cc1 [4‐n‐propylBA, 4‐n‐propylbenzoic acid] | ≥95% | 540 ± 20 nM | 594±72 nmol.nmol‐CYP^−1.min^−1 | 86±8% | – | 12% | – | – | – | – | – | HS (%), change in the heme spin state from low‐spin to high‐spin upon addition of substrate (CYP199A4 [1]; [13]): ≥ 95%; Coupling (percentage of NADH utilized for the formation of products) (CYP199A4 [3]; [13]): 86%; shift to the high‐spin form (F298V mutant of CYP199A4 [8]): ≥ 95%; NADH oxidation rate (F298V mutant of CYP199A4 [9]): 378 ± 5 min⁻¹; coupling efficiency (F298V mutant of CYP199A4 [9]): 71%; Cβ hydroxylation product 4‐(2‐hydroxypropyl)benzoic acid (F298V mutant of CYP199A4 [10]): almost none; metabolites arising from initial desaturation, share of total products (F298V mutant of CYP199A4 [10]): 73%
3 | CCc1ccc(C(=O)O)cc1 [4‐ethylBA, 4‐ethylbenzoic acid] | – | – | – | – | – | – | ≥ 95% | ≥95% | 64±4% | 812±7 nmol.nmol‐CYP^−1.min^−1 | 525±88 nmol.nmol‐CYP^−1.min^−1 | Kd (CYP199A4 [11]): 340 ± 20 nM
4 | CC(C)Cc1ccc(C(=O)O)cc1 [4‐isobutylBA, 4‐isobutylbenzoic acid] | >95% | 590 ± 30 nM | 146±21 nmol.nmol‐CYP^−1.min^−1 | 41±5% | 146 min⁻¹ | – | – | – | – | – | – | –
5 | CC(C)c1ccc(C(=O)O)cc1 [4‐isopropylBA, 4‐isopropylbenzoic acid] | – | – | – | – | – | – | ≥ 95% | ≥95% | 68±1% | 325±36 nmol.nmol‐CYP^−1.min^−1 | 221±27 nmol.nmol‐CYP^−1.min^−1 | Kd (CYP199A4 [11]): 290 ± 10 nM

Further lines, with some results ahead:

Row | HS (%), change in the heme spin state from low‐spin to high‐spin upon addition of substrate (CYP199A4 [1]) | Kd (CYP199A4 [2]) | PFR (product formation rate) (CYP199A4 [3]) | Coupling (percentage of NADH utilized for the formation of products) (CYP199A4 [3]) | product formation rate (CYP199A4 [3]; [12]) | epoxide further oxidation product, share of total products (CYP199A4 [4]; WT CYP199A4, in vitro turnover) | SMILES | shift to the high‐spin form of ferric CYP199A4 (CYP199A4 [6]) | HS (%), change in the heme spin state from low‐spin to high‐spin upon addition of substrate (CYP199A4 [6]) | Coupling (percentage of NADH utilized for the formation of products) (CYP199A4 [7]) | NADH (frequency of NADH oxidation) (CYP199A4 [7]) | PFR (product formation rate) (CYP199A4 [7]) | further results
6 | ≥95% | 280 ± 20 nM | 170±22 nmol.nmol‐CYP^−1.min^−1 | 45±5% | 170 min⁻¹ | – | O=C(O)c1ccc(C2CC2)cc1 [4‐cyclopropylBA, 4‐cyclopropylbenzoic acid] | – | – | – | – | – | HS (%), change in the heme spin state from low‐spin to high‐spin upon addition of substrate (CYP199A4 [1]; listed as 4‐cyclopropylbenzoic acid): ≥ 95%; NADH oxidation rate (CYP199A4 [3]; [12]): 383 min⁻¹; Cα–Cβ desaturation alkene product, share of total products (CYP199A4 [4]; WT CYP199A4, in vitro turnover): No desaturation was observed; hydrogen peroxide uncoupling (CYP199A4 [5]): ≤ 2%
7 | 90% | 390 ± 40 nM | 67±3 nmol.nmol‐CYP^−1.min^−1 | 40±1% | 67 min⁻¹ | 2% | CCCCc1ccc(C(=O)O)cc1 [4‐n‐butylBA, 4‐n‐butylbenzoic acid] | – | – | – | – | – | unidentified minor product, share of total products (CYP199A4 [4]; WT CYP199A4, HPLC): < 2%; Cα–Cβ desaturation alkene product, share of total products (CYP199A4 [4]; WT CYP199A4, in vitro turnover): 50%; Cβ hydroxylation product, share of total products (CYP199A4 [4]; WT CYP199A4, in vitro turnover): did not generate any detectable product
8 | ≥95% | 160 ± 30 nM | 147±12 nmol.nmol‐CYP^−1.min^−1 | 53±2% | 147 min⁻¹ | 3% | CCCCCCCc1ccc(C(=O)O)cc1 [4‐n‐heptylBA, 4‐n‐heptylbenzoic acid] | – | – | – | – | – | Coupling (percentage of NADH utilized for the formation of products) (CYP199A4 [3]; listed as 4‐n‐heptylbenzoic acid): 53%
